{"source": "paper PMC8756568", "about": "(ACS Omega, 2021)", "key": {"[1]": {"tested_on": "Huh-7 cells", "experiment": "cellular uptake in Huh-7 cells", "assay_type": "cell-based, human", "details": "n = 3", "how_it_was_run": "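Huh-7 cells were seeded at 1×10^5 per well in DMEM/10% FBS. Radiolabeled tracer (740 KBq/1 mL medium) was added, with incubation at 37 or 4 °C for 5, 10, 20, 40, 60 and 80 min. Cells were washed three times with cold PBS and lysed in 0.5 M NaOH. Lysate radioactivity was gamma-counted.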"}, "[2]": {"tested_on": "B16F10 cells", "experiment": "cellular internalization in B16F10 cells", "assay_type": "cell-based, mouse", "details": "n = 3"}}, "data": [{"substance": "NODAGA-Ahx-CWRLRWHSPLKGM-OH [[^64Cu]CM-3]", "values": [{"measurement": "in vitro cellular internalization", "setting": "[1]", "value": "weaker binding"}, {"measurement": "in vitro cellular internalization", "setting": "[2]", "value": "weaker binding"}]}]}
